Compound activity as filed in PubChem.
SUMO1-SIM PPI = SUMO1-SIM interaction modulation; P63165; AID 602429; 360,000 tested, 0.33% active; inhibition, % at 20 µM; SUMO1 binding to a labelled peptide, TR-FRET, 1 h; in the data active = inhibition above about 37%
Target sequence (P63165 whole entry, looked up): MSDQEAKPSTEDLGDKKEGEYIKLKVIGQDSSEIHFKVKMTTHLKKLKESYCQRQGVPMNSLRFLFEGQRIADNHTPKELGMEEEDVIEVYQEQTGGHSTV
LMPTP block = blocks human LMPTP phosphatase | recombinant LMPTP-A, OMFP fluorogenic substrate, fluorescence intensity | P24666 | 360,000 tested, 0.22% active | inhibition, % at 20 µM;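 active = compounds that cut the enzyme signal by at least half of the control window in the single-dose screen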
Target sequence (P24666 whole entry, looked up): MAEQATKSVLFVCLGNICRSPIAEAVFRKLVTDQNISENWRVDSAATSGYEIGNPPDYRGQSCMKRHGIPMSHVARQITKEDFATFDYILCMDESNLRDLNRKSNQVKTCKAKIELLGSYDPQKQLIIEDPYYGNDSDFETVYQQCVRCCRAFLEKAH
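Assay system: LMPTP-A, protein tyrosine phosphatase of low molecular weight / Medium: pH 6.0 Bis-Tris buffer with DTT and Triton X-100 / Schedule: 50 min enzyme reaction at room temperature, protected from light / Measured by: endpoint fluorescence intensity from OMFP dephosphorylation / Read-out basis: % inhibition relative to no-enzyme and uninhibited control wells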
Scp-1 inhibitor = blocks human Scp-1 phosphatase activity | Q9GZU7 | Recombinant Scp1, phosphopeptide, malachite green phosphate absorbance | inhibition, % at 20 µM | 340,000 tested, 0.88% active | AID 493091;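 active = inhibition above about 50% at 20 µM, limit read from the data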
Target sequence (Q9GZU7 76-261 limits assumed): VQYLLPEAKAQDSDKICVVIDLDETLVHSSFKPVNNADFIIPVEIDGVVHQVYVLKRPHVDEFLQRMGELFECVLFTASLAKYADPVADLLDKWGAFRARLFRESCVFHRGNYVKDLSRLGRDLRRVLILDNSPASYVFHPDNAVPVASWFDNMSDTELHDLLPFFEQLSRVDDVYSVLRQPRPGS
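Assay system: SCP-1 catalytic fragment, aa 76-261 | Buffer or medium: Tris acetate buffer pH 5.5 with MgCl2 and Tween-20 | Compound: One concentration, 20 µM, with 1.0% DMSO | Also added: Phospho 17-mer peptide substrate | Signal: Absorbance at 630 nm | Incubation: 45 min enzyme reaction at room temperature | Measure: % inhibition of SCP-1 phosphate liberation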
STEP block = blocks human striatal-enriched tyrosine phosphatase; recombinant STEP, OMFP fluorogenic substrate, fluorescence; 360,000 tested, 0.25% active; inhibition, % at 20 µM; P54829; AID 588621;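 active = inhibition at 20 µM, scaled per plate between control wells, above about 37%, limit read from the data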
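Also added – OMFP at 25 µM · Test system – STEP tyrosine phosphatase · Technique – FITC-channel fluorescence of OMFP product · Schedule – 20 min at room temperature, dark · Evaluation – control-normalized % inhibition with plate pattern correction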
DNMT1 inh = blocks human DNA methyltransferase DNMT1 | DNMT1 molecular beacon, Hinp1I cleavage, fluorescence | AID 588458 | inhibition (reported as % activation of signal), % at 10 µM | 360,000 tested, 0.83% active; in the data active = inhibition above about 50%
Scp-1 conf = Scp-1 (human) inhibition, single-dose confirmed; shares compounds with Scp-1 inhibitor; recombinant SCP-1 catalytic domain, phosphate release, malachite green absorbance; inhibition, % at 20 µM; 2,500 tested, 61% active
MG interference = counter-screen for Scp-1 inhibitors: colorimetric interference; shares compounds with Scp-1 inhibitor; Colorimetric interference counterscreen, malachite green absorbance 630 nm; apparent inhibition (interference), % at 20 µM; 2,500 tested, under 10 active; AID 540313;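 also: compounds added after enzyme reaction finished so only phosphate colour detection is probed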
Scp1 DSF = binds human Scp-1, shifting its melting temperature; shares compounds with Scp-1 inhibitor; Recombinant SCP1, Sypro Orange thermal shift Tm; thermal shift relative to vanadate control, % at 40 µM; 1,500 tested, 25% active;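 active = substances whose mean melting-temperature shift, as a percentage of the reference inhibitor's shift, reaches about 5.3%, limit read from the data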
Hits are given with their value; i = inactive; nt = not tested or not shown. Only some compounds are listed: those with a hit (about 1.7% of all), similar ones and a draw of the others.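 The calls were made as follows, unless noted: active = inhibition of at least 30% at 20 µM; inactive = the rest.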

SMILES | SUMO1-SIM PPI | LMPTP block | Scp-1 inhibitor | STEP block | DNMT1 inh | Scp-1 conf | MG interference | Scp1 DSF
Cc1ccccc1C(=O)NC1CCSC1=O (stereo not drawn) | i | i | 64 | i | i | i | i | nt
O=C(O)CCN1C(=O)/C(=C2\C(=O)N(Cc3ccc(F)cc3)c3ccccc32)SC1=S | i | 81.9 | 88.2 | 93.0 | i | 61.4 | i | 8.8
Cc1ccc(C(=O)Nc2nnc(CC(=O)N/N=C/c3ccncc3)s2)cc1 | i | i | i | i | i | nt | nt | nt
CCc1cc(=O)oc2c3c(cc(OCC(=O)Nc4cccnc4)c12)OC(C)(C)CC3 | i | i | i | i | i | nt | nt | nt
Cc1cccc(C)c1NC(=O)CSc1nnc(NC(=O)c2ccccc2C(=O)O)s1 | i | i | 65.2 | i | i | i | i | nt
O=C1/C(=C\c2ccc(O)cc2)SC(=S)N1c1cccnc1 | i | i | 98.4 | i | i | i | i | nt
C[C@]12CCC3C(CC=C4C[C@@H](O)CC[C@@]43C)C1CCC2[C@]1(C)CCC(=O)O1 (stereo partly drawn) | i | i | 58.4 | i | i | i | i | nt
Cc1ccccc1/C=C/c1cc[n+](C)cc1 | i | i | 58 | i | i | i | i | nt
COc1ccc(CCC(=O)NC(C)C)cc1 | i | i | i | i | i | nt | nt | nt
CC1(C(=O)NS(=O)(=O)c2ccc(Cl)cc2)CCN1C(=O)Cc1cccs1 (stereo not drawn) | i | i | nt | i | i | nt | nt | nt
CCCCCCCCC(=O)N1CCN(c2cc3c(cc2F)c(=O)c(C(=O)O)cn3CC)CC1 | i | i | i | i | i | nt | nt | nt
O=C(O)c1ccccc1-c1c2cc(I)c(=O)c(I)c-2oc2c(I)c(O)c(I)cc12 | 69 | i | 77 | i | i | 65 | i | 164
O=C(O)CCCCCCCCCC(=O)c1cccs1 | i | i | 81.1 | i | i | i | i | nt
O=C(OC1CCOC1=O)c1ccccc1C(=O)c1ccc(Cl)c([N+](=O)[O-])c1 (stereo not drawn) | i | i | i | i | i | nt | nt | nt
COc1cccc(NC(=O)CSCc2cc(=O)n3nc(C4CC4)sc3n2)c1 | i | i | i | i | i | i | i | nt
COc1cccc(NC(=O)CCN2C(=O)c3ccccc3Sc3ncccc32)c1 | i | i | i | i | i | nt | nt | nt
CC(=O)c1cccc(NC(=O)CCc2nnc3ccc(NCc4ccco4)nn23)c1 | i | i | 59 | i | i | 43 | i | i
C[N+]1(C2CCC3CCCC2C3O)CCCC1 (stereo not drawn) | i | i | 93 | i | i | 76 | i | i
CC(C)(C)NC(=O)C1(C)CCC(=O)N1C1CCN(Cc2ccccc2)CC1 (stereo not drawn) | i | i | nt | i | i | nt | nt | nt
Cc1nnsc1-c1c(C(=O)N2CCOCC2)c(C)nn1-c1ccccc1 | i | i | i | i | i | nt | nt | nt
CC(C)NC(=O)N(C)C[C@H]1Oc2ccc(NS(=O)(=O)c3cn(C)cn3)cc2C(=O)N([C@H](C)CO)C[C@@H]1C | i | i | 82 | i | i | i | i | nt
CCCc1ccc2oc(C(=O)N3CCC(COC)C3)c(C)c2c1 (stereo not drawn) | i | i | 69 | i | i | i | i | nt
Cc1ccc(S(=O)(=O)N[C@H](C(=O)OCC(=O)NC(=O)NCc2ccco2)C(C)C)cc1 | i | i | 62 | i | i | i | i | nt
Cc1ccccc1OCC(=O)Nc1ccc(N2CCOCC2)cc1N1CCOCC1 | i | i | i | i | i | nt | nt | nt
C[C@@H]1CN([C@@H](C)CO)C(=O)Cc2cc(NS(=O)(=O)c3cn(C)cn3)ccc2O[C@@H]1CN(C)C(=O)Nc1ccccc1 | i | i | 88 | i | i | 62 | i | i
CCCCc1ccc(S(=O)(=O)Nc2cc(C)on2)cc1 | i | i | 69.5 | i | i | i | i | nt
CCOC(=O)C1(C)Oc2ccccc2C(c2ccc(OC)cc2)=C1C(=O)OC (stereo not drawn) | i | i | i | i | i | nt | nt | nt
N#Cc1ccccc1N1CCN(C(=O)c2ccc(NC(=O)c3ccc(Br)o3)cc2)CC1 | i | i | 60 | i | i | 73 | i | i
